Screening data (PubChem)
SR-BI uptake up – enhances SR-BI lipid uptake from DiI-HDL | CHO ldlA[mSR-BI] cells, DiI-HDL uptake fluorescence, 3 h; 100 = double the neutral-control signal | activation, % at 12.5 µM | 320,000 compounds, 0.096% hits | AID 504775;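 active means mean replicate activation of at least 60% and every replicate at or above 60%; inconclusive means mean or all-replicate condition met, but not both; inactive means mean below 60% and not all replicates reaching 60%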;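 further: 0% = median plate neutral-control signal and 100% = twice that signal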
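System: LDL receptor-deficient CHO ldlA cells overexpressing murine SR-BI | Timing: 3 h uptake period with compound, 37 °C | Medium: HEPES-buffered (25 mM, pH 7.4) F12 plus 0.5% BSA | Dosing: Single-point compound dose | Signal: Bottom-read fluorescence, 550/595 nm | Read-out: Retained DiI signal reflecting DiI-HDL uptake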
MITF TRPM1 HTS – increases MITF-driven TRPM1 promoter luciferase signal; SK-MEL-5 TRPM1-promoter luciferase, 24 h; % of positive control, neutral wells = 0; AID 588334; activation, % at 12.5 µM; 300,000 compounds, 0.75% hits;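 active means mean activation of at least 80% with every replicate also reaching 80%; inconclusive means mean reaches 80% but some replicate falls short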;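 further: 0% = neutral control wells and 100% = parthenolide positive control wells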
HSF-1 act – increases HSF-1 driven luciferase reporter signal; NIH3T3-HGL HSF-1 luciferase reporter, MG132, 8 h; 100% = twice DMSO control signal; activation, % at 9 µM; 300,000 compounds, 1.7% hits;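 active means mean replicate activation of at least 50% with a set share of replicates each reaching 50%; inconclusive means only one of those two conditions met; inactive means mean below 50% and too few replicates reaching it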;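 further: 0% = median of the neutral control wells and 100% = twice that signal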
SR-BI DiI inh – mouse SR-BI HDL lipid transfer inhibition | 320,000 compounds, 0.96% hits | AID 488896 | ldlA[mSR-BI] CHO cells, DiI-HDL uptake fluorescence, 3 h | Q61009 | inhibition, % at 12.5 µM;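 active means mean replicate inhibition of at least 70% and a set share of replicates each scoring 70 or more; inconclusive means meets just one of the two criteria; inactive means fails both criteria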;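 further: 0% = median of neutral control wells and 100% = median of positive control wells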
Target sequence (Q61009 whole entry, looked up): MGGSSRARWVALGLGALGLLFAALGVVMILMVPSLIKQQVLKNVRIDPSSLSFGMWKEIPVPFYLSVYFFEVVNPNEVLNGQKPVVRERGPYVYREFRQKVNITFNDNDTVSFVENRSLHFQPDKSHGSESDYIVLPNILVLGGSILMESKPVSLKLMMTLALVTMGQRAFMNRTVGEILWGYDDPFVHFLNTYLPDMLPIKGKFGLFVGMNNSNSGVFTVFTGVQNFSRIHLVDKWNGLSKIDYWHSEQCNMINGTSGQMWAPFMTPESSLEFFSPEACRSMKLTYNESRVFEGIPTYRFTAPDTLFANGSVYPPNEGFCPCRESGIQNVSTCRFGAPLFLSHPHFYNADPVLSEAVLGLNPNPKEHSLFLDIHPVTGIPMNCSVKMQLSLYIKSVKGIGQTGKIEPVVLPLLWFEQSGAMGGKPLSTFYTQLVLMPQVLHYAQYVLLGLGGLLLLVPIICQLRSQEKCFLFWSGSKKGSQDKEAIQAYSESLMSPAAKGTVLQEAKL
Wnt bcat act – Wnt/beta-catenin pathway activation | 300,000 compounds, 1.2% hits | AID 743398 | activation, % at 9.35 µM | Wnt/beta-catenin reporter cell assay, activator, plate reader; in the data active means activation above about 30%, passing the limit was not always enough; inconclusive means no clear call, values can overlap the other calls;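 further: 0% = neutral control wells and 100% = positive control wells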
* = called active by the depositor; ? = inconclusive; . = no result given. An excerpt weighted towards active compounds, which were near 3.6% of everything screened.

SMILES	SR-BI uptake up	MITF TRPM1 HTS	HSF-1 act	SR-BI DiI inh	Wnt bcat act
CCOC(=O)c1c(NC(=O)CCN2C(=O)c3ccccc3C2=O)sc(C(=O)OC(C)C)c1C	-73	7	1	73*	.
COc1cccc(/C=N/NC(=O)c2c(-c3ccccc3)noc2C)c1O	-56	-47	8	56	.
O=C(Nc1cccc(-c2csc(Nc3cccc(C(F)(F)F)c3)n2)c1)c1cc([N+](=O)[O-])cc(C(F)(F)F)c1	-107	-35	-8	107*	-10
CC1(C)NC(=O)N(CCCOc2ccccc2Br)C1=O	16	41	52*	-16	5
CCSc1ccc(/C(N)=N/OC(=O)c2cccs2)cn1	.	108*	34	3	29
Cc1ccc(-n2[nH]c(C)c(/C=N/NC(=O)c3ccc(O)cc3O)c2=O)cc1	-137	16	18	137*	.
Cc1nnc(SCC(=O)N(C)CC(=O)Nc2ccc(F)cc2)n1Cc1ccccc1	-2	-4	11	2	-1
Cc1ccc(NC(=O)c2ccc3c(=O)n4c(nc3c2)CCCCC4)nc1	-29	41	23	29	14
CC(=O)n1c2c(c3ccccc31)OC(N)=C(C#N)C2c1cccc(Cl)c1Cl (stereo not given)	-24	-32	74*	24	-4
COc1ccc(CNS(=O)(=O)c2cc(Cl)ccc2N2CC[C@@H](O)C2)cc1	.	.	.	.	-5
COc1cccc(C(=O)NCc2ccc(-c3nc4ccccc4s3)cc2)c1	9	45	18	-9	-1
Cc1[nH]c2ccccc2c1C(=O)c1c(N)[nH]c(C(=O)c2ccc(Br)cc2)c1-c1ccc(Br)cc1	.	.	.	.	-3
Cc1ccc2cc(NC(=O)CC(CC(=O)O)c3ccccc3)ccc2n1 (stereo not given)	15	0	-5	-15	0
Cc1ccc(Nc2nc(C(=O)N3CCC(C(=O)NC(C)C)CC3)cs2)cc1	-18	10	4	18	58*
Cc1ccc(NC(=O)c2ccccc2F)nc1	18	.	36	-18	.
O[C@H]1CN(CC2CCCCC2)[C@@H](c2ccc(Cl)cc2)C[C@@H]1n1cc(C2CC2)nn1	.	.	.	.	-2
O=c1[nH]c2c(s1)C=Nc1ccccc1N2	13	-13	70*	-13	?
Cc1noc(C)c1S(=O)(=O)N(C)C[C@@H]1OCc2cnnn2CCCC(=O)N([C@@H](C)CO)C[C@@H]1C	.	.	.	.	-1
O=C(CC1SC(=O)N(c2ccccc2)C1=O)Nc1ccc(Cl)cc1 (stereo not given)	3	.	6	-3	21
COc1ccccc1CNC(=O)COC(=O)Cn1cnc2c1c(=O)n(C)c(=O)n2C	.	.	.	.	-1
Brc1ccc(-c2csc(N/N=C/c3ccco3)n2)cc1	-69	56	.	69	38*
Cc1ccc(NC(=O)Nc2ccc(Cl)cn2)cc1	-14	78	77*	14	16
COc1cc2sc3cc(NCc4ccc5c(c4)OCO5)ccc3c(=O)c2cc1OC	-73	49	.	73*	15
O=[N+]([O-])c1ccc2nc(-c3ccccc3)n(OCc3ccc(Cl)cc3)c2c1	-78	.	59*	78*	.
O=C(N/N=C/c1ccccc1F)NC12CC3CC(CC(C3)C1)C2	25	69	87*	-25	8
SMILES	SR-BI uptake up	MITF TRPM1 HTS	HSF-1 act	SR-BI DiI inh	Wnt bcat act
Cc1ccccc1NC(=O)Nc1nc(CN)cs1	.	.	.	.	0
O=C(N/N=C/c1ccc(N2CCCCC2)o1)C(O)(c1ccccc1)c1ccccc1	.	.	66*	.	.
Cc1cccc(C(=O)NCCc2ccccc2)c1	10	105*	43	-10	?
O=C1c2ccccc2C(O)(c2ccccc2)N1c1ccc([N+](=O)[O-])cc1Cl (stereo not given)	-10	4	.	10	-5
CCOC(=O)C1(C)CCCN(C(=O)c2cccnc2)C1 (stereo not given)	.	.	.	.	-3
COc1ccc(C=NNc2ccc([N+](=O)[O-])cn2)cc1	-16	74	.	16	16
O=c1[nH]c2cc(F)ccc2c2ccc(F)cc12	4	0	.	-4	0
Clc1ccc(-c2nc(-c3ccncc3)no2)c(Cl)c1	-2	.	43	2	60*
COc1cccc2sc(Nc3nc(-c4cc5ccccc5oc4=O)cs3)nc12	-53	-2	-4	53	-9
Cc1ccc(NC(=O)C2CCCN(c3ncccn3)C2)cc1F (stereo not given)	-9	134*	60*	9	.
N/C(=N\OC(=O)CC1CCCCC1)c1cccc(Br)c1	17	6	45	-17	9
CN(C)C(=O)CCc1ccc2c3c([nH]c2c1)[C@]1(CCC2CCCC2)[C@@H](C(=O)N2CCOCC2)C[C@H](CC(=O)NCc2cccc(C(F)(F)F)c2)C(=O)N1CC3	35	-19	.	-35	-1
